ChEMBL document CHEMBL1148632, “Discovery of a novel family of SARS-CoV protease inhibitors by virtual screening and 3D-QSAR studies” (J Med Chem, 2006)

Biological target: Replicase polyprotein 1a (Severe acute respiratory syndrome-related coronavirus, UniProt P0C6U8)
Assay: Inhibition of SARS coronavirus 3C-like protease
Outline: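 Recombinant SARS-CoV 3CLpro (pET32Xa/LIC construct) at 50 nM with 6 µM fluorogenic peptide Dabcyl-KTSAVLQ-SGFRKME-Edans in 20 mM Bis-Tris pH 7.0 at 25 °C. Cleavage read as fluorescence increase (ex 355, em 538 nm). Initial velocities plotted against inhibitor concentration; IC50 fitted with A[I] = A[0]×(1 − [I]/([I]+IC50)).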

| SMILES | IC50 (read-out: IC50) [µM] | IC50 (read-out: -Log IC50 (converted)) [µM] |
| --- | --- | --- |
| COc1cccc(-c2nc(SCC(=O)Nc3ccc([N+](=O)[O-])cc3)[nH]c(=O)c2C#N)c1 | 300 | – |
| CCC(Sc1nc(O)c(C#N)c(-c2cccc(OC)c2)n1)C(=O)Nc1ccc(C(C)=O)cc1 (centres undefined) | 60 | – |
| CC(C)(C)c1ccc(NC(=O)CSc2nc(C3CCCCC3)c(C#N)c(=O)[nH]2)cc1 | 350 | – |
| CSc1sc(-c2nc(C)cs2)c(C)c1-c1ccnc(SCC(=O)Nc2ccc(Cl)cc2)n1 | 11 | – |
| CC(C)c1ccc(NC(=O)CSc2nccc(-c3csc(COc4ccccc4Cl)n3)n2)cc1 | 200 | – |
| Cc1cc(O)nc(SCC(=O)Nc2ccc(Oc3ccc(Cl)cc3)cc2)n1 | 200 | – |
| O=C(CSc1nccc(-c2csc(-c3ccccc3)n2)n1)Nc1cc(Cl)cc(Cl)c1 | 3 | – |
| O=C(CSc1nccc(-c2cc(-c3ccccc3Cl)no2)n1)Nc1ccc(Cl)cc1 | 15 | – |
| COc1cccc(-c2nc(SCC(=O)Nc3ccc(S(N)(=O)=O)cc3)[nH]c(=O)c2C#N)c1 | 40 | – |
| COc1cccc(-c2nc(SCC(=O)Nc3ccc(C(C)=O)cc3)[nH]c(=O)c2C#N)c1 | 60 | – |
| Cc1cc(C(F)(F)F)nc(SCC(=O)Nc2ccc(Cl)cc2F)n1 | 500 | – |
| CCCCc1ccc(NC(=O)CSc2nc(O)c(C#N)c(C3CCCCC3)n2)c(C)c1 | 200 | – |
| CC(Sc1nc(-c2ccccc2)c(C#N)c(=O)[nH]1)C(=O)Nc1ccc(Cl)cc1 (centres undefined) | 300 | – |
| O=C(CSc1nccc(-c2cc(-c3ccccc3)no2)n1)Nc1ccc(Cl)cc1 | 15 | – |
| COc1ccc(NC(=O)CSc2nc(O)cc(-c3ccccc3)n2)cc1OC | 45 | – |
| O=C(CSc1nccc(-c2cc(-c3ccc(Cl)cc3Cl)no2)n1)Nc1ccc(C(F)(F)F)cc1 | 15 | – |
| Cc1cc(O)nc(SCC(=O)Nc2cc(Cl)ccc2Oc2ccccc2)n1 | 100 | – |
| Cn1nc(-c2ccc(-c3ccnc(SCC(=O)Nc4ccc(Cl)cc4)n3)s2)cc1C(F)(F)F | 10 | – |
| Cc1nc(-c2nc(-c3ccnc(SCC(=O)Nc4ccc(Cl)cc4)n3)cs2)cs1 | 14 | – |
| N#Cc1c(-c2ccccc2)nc(SCC(=O)Nc2cccc(C(F)(F)F)c2)[nH]c1=O | 200 | – |
| COC(OC)c1cc(O)nc(SCC(=O)Nc2ccc(C(F)(F)F)cc2)n1 | 200 | – |
| CCCc1cc(O)nc(SCC(=O)Nc2ccc(Cl)cc2)n1 | 30 | – |
| CCOC(=O)c1cnc(SCC(=O)Nc2ccc([N+](=O)[O-])cc2)nc1N | 250 | – |
| COc1ccc(-c2ccnc(SCC(=O)Nc3ccc(C(C)C)cc3)n2)cc1 | 400 | – |
| CCOc1ccc(N2C(=O)CC(Sc3nc(C)cc(C)n3)C2=O)cc1 (centres undefined) | 300 | – |
| Cc1nc(SCC(=O)Nc2ccc([N+](=O)[O-])cc2)nc(O)c1C | > 1000 | > 1000 |
| CC(C)c1ccc(NC(=O)CSc2nccc(-c3cccs3)n2)cc1 | 40 | – |
| CSc1sc(-c2nc(C)cs2)c(C)c1-c1ccnc(SCC(=O)Nc2ccccc2Cl)n1 | 12 | – |
